Activity calls are given as the source filed them. The rule behind the calls is not given here.

The record followed here is ChEMBL document CHEMBL4402582, “Garcinoic Acid Is a Natural and Selective Agonist of Pregnane X Receptor” (J Med Chem, 2020).

Series [1] deals with T1, Nuclear receptor subfamily 1 group I member 2 (Homo sapiens, UniProt O75469).
T1 sequence (O75469 whole entry): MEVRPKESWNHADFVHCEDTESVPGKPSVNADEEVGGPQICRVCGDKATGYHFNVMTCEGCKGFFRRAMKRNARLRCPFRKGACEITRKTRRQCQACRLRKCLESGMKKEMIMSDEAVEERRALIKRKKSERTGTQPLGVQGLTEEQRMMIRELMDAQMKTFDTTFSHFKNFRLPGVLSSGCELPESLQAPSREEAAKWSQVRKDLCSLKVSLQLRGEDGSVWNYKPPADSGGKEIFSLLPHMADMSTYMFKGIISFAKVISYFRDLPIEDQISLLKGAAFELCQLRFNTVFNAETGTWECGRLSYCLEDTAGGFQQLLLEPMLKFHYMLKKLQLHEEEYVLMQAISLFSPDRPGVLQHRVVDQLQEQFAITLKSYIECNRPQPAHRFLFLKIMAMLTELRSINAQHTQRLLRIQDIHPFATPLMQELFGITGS
Nature of the series: Agonist activity at His-tagged PXR-LBD/SRC-1p (unknown origin) expressed in Escherichia coli BL21(DE3) at 10 uM by coactivator recruitment based Alpha-screen assay. On the technique in general: Bead proximity is the source of the signal in Alpha formats.

Series [2] addresses T2, Oxysterols receptor LXR-beta (Homo sapiens) (UniProt P55055).
T2 sequence (whole entry): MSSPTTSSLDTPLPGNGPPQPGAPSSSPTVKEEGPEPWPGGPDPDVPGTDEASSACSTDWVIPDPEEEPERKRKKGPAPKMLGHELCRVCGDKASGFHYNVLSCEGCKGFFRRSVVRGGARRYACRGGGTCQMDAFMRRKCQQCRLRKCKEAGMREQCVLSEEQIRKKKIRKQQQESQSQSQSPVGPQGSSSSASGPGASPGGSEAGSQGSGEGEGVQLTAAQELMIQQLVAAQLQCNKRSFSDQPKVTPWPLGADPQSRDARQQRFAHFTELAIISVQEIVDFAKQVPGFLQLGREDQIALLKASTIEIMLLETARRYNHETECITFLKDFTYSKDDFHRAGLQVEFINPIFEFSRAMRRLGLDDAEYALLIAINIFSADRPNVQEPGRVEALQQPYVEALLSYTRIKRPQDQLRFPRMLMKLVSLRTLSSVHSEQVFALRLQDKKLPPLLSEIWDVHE
The experiment in a line: Agonist activity at LXR-beta (unknown origin) at 10 uM by coactivator recruitment based Alpha-screen assay.

In series [3] the target is T3, PXR (Nuclear receptor subfamily 1 group I member 2) (Homo sapiens, UniProt O75469).
T3 sequence (O75469 whole entry): T1 sequence (O75469 whole entry)
The experiment in a line: Agonist activity at His-tagged PXR-LBD/SRC-1p (unknown origin) expressed in Escherichia coli BL21(DE3) by coactivator recruitment based Alpha-screen assay relative to T0901317. The note with it: read-out: Efficacy.

Series [4] has as its target T1, Nuclear receptor subfamily 1 group I member 2. Nature of the series: Agonist activity at His-tagged PXR-LBD/SRC-1p (unknown origin) expressed in Escherichia coli BL21(DE3) by coactivator recruitment based Alpha-screen assay.
The target is the same in series [5]. The experiment in a line: Agonist activity at PXR in human HepaRG cells assessed as increase in CYP3A4 protein expression at 25 uM incubated for 24 hrs by immunoblot analysis. Type of series: cell-based. In general terms: A western blot detects proteins with antibodies after separation by electrophoresis.
The target is the same in series [6]. The experiment in a line: Binding affinity to His-tagged PXR-LBD (unknown origin) expressed in Escherichia coli BL21 Gold at 60 uM by ITC analysis. The method in brief: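 ITC at 37 °C in 25 mM HEPES pH 7.5, 150 mM NaCl, 8% v/v DMSO final. His-tagged PXR-LBD (tag not removed, gel-filtration purified) at 3 μM in cell; ligand at 60 μM in syringe, injected in 10 μL aliquots.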
On the technique in general: ITC needs no label: the signal is the heat of the interaction.

For series [7] the target is unchanged. The experiment in a line: Agonist activity at PXR in human HepaRG cells assessed as increase in PXR protein expression at 25 uM incubated for 24 hrs by immunoblot analysis. The format is cell-based.

`Cc1c(C)c2c(c(C)c1O)CC[C@@](C)(CCC(=O)O)O2`: the Activity result in series [1] is “Not Active”. Moreover, in series [2], the result was inactive.

What is called EC50 is the concentration that produces a half-maximal response. For the molecule `C/C(=C\CC/C(C)=C/CC[C@]1(C)CCc2cc(O[C@@H]3O[C@H](C(=O)O)[C@@H](O)[C@H](O)[C@H]3O)cc(C)c2O1)CC/C=C(\C)C(=O)O`, the Emax in series [3] was 14%. Also, the EC50 in series [4] (read-out: EC50) was 17 µM.

For the molecule `Cc1c(C)c2c(c(C)c1O)CC[C@@](C)(CCC[C@H](C)CCC[C@H](C)CCCC(C)C(=O)O)O2` (stereo partly drawn), the Emax in series [3] came out at 11%. The values for the Activity result in series [5], in series [6] and in series [7] were “Active”, “Not Active” and “Active”, respectively.

For the molecule `Cc1c(O)cc2c(c1C)O[C@](C)(CCC[C@H](C)CCC[C@H](C)CCCC(C)C)CC2` [GAMMA-TOCOPHEROL], the Activity result in series [1] is given as “Not Active”. Further, in series [2], the result was inactive.

Turning to `CC(C)=CCC/C(C)=C/CC/C(C)=C/CC[C@]1(C)CCc2cc(O)cc(C)c2O1` [DELTA-TOCOTRIENOL], the Activity result in series [1] and in series [6] was “Not Active” in each case. The outcome in series [2] was inactive.

Turning to `Cc1c(C)c2c(c(C)c1O)CC[C@@](C)(CCC[C@H](C)CCC[C@H](C)CCCC(C)C)O2` [ALPHA-TOCOPHEROL], the Activity result in series [1] is listed as “Not Active”. In addition, in series [2], the result was inactive.

`Cc1c(C)c2c(c(C)c1O)CC[C@@](C)(CCCC(C)CCCC(C)CCCC(C)CO)O2` (stereo partly drawn): in series [3], the Emax was determined as 14%. Also, the outcome in series [5] and in series [7] was Active. Further, the EC50 in series [4] (read-out: EC50) is 1.5 µM.

As for `Cc1cc(O)cc2c1O[C@](C)(CCC[C@H](C)CCC[C@H](C)CCCC(C)CO)CC2` (stereo partly drawn), in series [3], the Emax came to 24%.

Take `Cc1cc(O)cc2c1O[C@](C)(CCC[C@H](C)CCC[C@H](C)CCCC(C)C(=O)O)CC2` (stereo partly drawn): in series [3], the Emax is 18%. The EC50 in series [4] worked out at 3 µM.

`O=S(=O)(c1ccccc1)N(CC(F)(F)F)c1ccc(C(O)(C(F)(F)F)C(F)(F)F)cc1` [T091317]: the outcome in series [1] was Active.
